Screening data as filed in PubChem BioAssay.
In the library only some 4% were active in any assay of this set; here they are far more common.
TAAR1 agonist = human TAAR1 agonism. activation, % at 3 µM. 360,000 compounds, 0.99% hits. CHO RD-HGA16 TAAR1, Fluo-8 calcium fluorescence; vehicle wells 0%, saturating PEA agonist 100%;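 active = activation above the mean activation of all test compounds in the run plus 3 SD, cut at about 38% in these data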
Target sequence (Q96RJ0 whole entry, looked up): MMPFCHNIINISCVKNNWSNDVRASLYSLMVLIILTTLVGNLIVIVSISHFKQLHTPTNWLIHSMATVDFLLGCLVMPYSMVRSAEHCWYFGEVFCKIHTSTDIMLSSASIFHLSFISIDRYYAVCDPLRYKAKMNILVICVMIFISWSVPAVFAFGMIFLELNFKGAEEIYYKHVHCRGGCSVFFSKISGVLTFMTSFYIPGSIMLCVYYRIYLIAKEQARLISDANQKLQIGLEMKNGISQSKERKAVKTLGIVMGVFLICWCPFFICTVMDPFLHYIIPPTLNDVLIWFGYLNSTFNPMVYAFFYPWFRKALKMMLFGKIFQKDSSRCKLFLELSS
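Test system: RD-HGA16 (CHO) cells co-expressing Gα16 and hTAAR1; dosing: one-point dosing at 3 µM (nominal); timing: 17-24 h seeding, 75 min 37 °C dye, 30 min RT; signal: kinetic Fluo-8 calcium fluorescence; read-out basis: % activation relative to PEA EC100 response; controls: DMSO and PEA EC100; replicates: n 1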
OX1R antag-1 = human HCRTR1 antagonism. O43613. CHO/OX1R cells, Fluo-8 calcium fluorescence, orexin A. inhibition, % at 5 µM. 330,000 compounds, 0.43% hits. AID 434989;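 active = inhibition above its plate's threshold, mean inhibition of all tested compounds on the plate plus 3 SD, cut at about 37% in these data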;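 note: 0% = orexin A challenge wells and 100% = SB-334867-A antagonist wells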
OX1R antag-2 = blocks the human orexin 1 receptor | inhibition, % at 6.6 µM | O43613 | OX1R-expressing cells, FRET antagonist read-out | 330,000 compounds, 1.8% hits; in the data active = inhibition mostly above about 38%, no sharp cut-off; inactive = mostly below about 40%;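 note: 0% = agonist challenge alone and 100% = reference antagonist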
CHO parental Ca = counter-screen: ATP calcium response change in parental CHO cells; parental CHO-K1, ATP-induced calcium, Fluo-8 fluorescence; inhibition, % at 5.6 µM; 330,000 compounds, 0.63% hits; AID 463079;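 active = inhibition above that plate's mean sample inhibition plus 3 SD, cut at about 26% in these data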;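 note: 0% = ATP-challenged DMSO wells and 100% = DMSO wells without ATP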
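Assay system: parental CHO cells; Read-out basis: percent inhibition of ATP-evoked calcium rise, normalized to controls; Benchmarks: ATP and no-ATP DMSO wells; Compound dosing: single nominal dose of 5.6 µM per compound; Signal: Fluo-8 calcium dye fluorescence; Also added: ATP as calcium-mobilizing challenge; Repeats: singlicate.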
TAAR1 antag = human TAAR1 antagonism; CHO RD-HGA16 TAAR1, Fluo-8 calcium fluorescence, antagonist; 360,000 compounds, 1.5% hits; inhibition, % at 3 µM;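 active = inhibition above a per-plate cutoff, the mean inhibition of test compounds on that plate plus 3 SD, cut at about 49% in these data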;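 note: 0% = DMSO plus EC80 beta-PEA response and 100% = DMSO alone without agonist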
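Test system – hTAAR1-expressing CHO RD-HGA16 cells, Gα16-coupled · Reagent – β-PEA at EC80 concentration, post-compound challenge · Compound dosing – 3 µM, single point · Timing – 140 s kinetic read after compound, 140 s after agonist · Detection – Fluo-8 intracellular calcium dye fluorescence, real-time kinetic reads · Control set – DMSO and EC80 PEA controls · Repeats – n of 1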
TAAR1 ag confirm = confirmation of human TAAR1 agonists; shares compounds with TAAR1 agonist; CHO RD-HGA16 TAAR1, Fluo-8 calcium fluorescence; scaled: DMSO 0%, maximal phenethylamine 100%; activation, % at 3 µM; 2,400 compounds, 82% hits; AID 651783;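 active = activation above a cutoff set at the run's mean compound activation plus 3 SD, cut at about 39% in these data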
Ga16 ag counter = counter-screen for TAAR1 agonists: nonselective agonists in parental cells; shares compounds with TAAR1 agonist; CHO-Ga16 parental, Fluo-8 calcium fluorescence; normalized to maximal ATP response, DMSO zero; activation, % at 3 µM; 2,400 compounds, 50% hits; AID 651787;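 active = activation above the run cutoff, the mean activation over all tested wells plus 3 SD, cut at about 12% in these data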;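 note: 0% = DMSO wells and 100% = maximal ATP response on the peak over basal ratio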
TAAR1 desensitize = human TAAR1 agonist that also desensitizes the receptor. inhibition, % at 3 µM. CHO RD-HGA16 hTAAR1, Fluo-8 calcium, beta-PEA response inhibition. 2,400 compounds, 46% hits. shares compounds with TAAR1 agonist;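 active = inhibition above the run cutoff, the mean inhibition of all test compounds plus 3 SD, cut at about 49% in these data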;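 note: beta-PEA stimulus applied at its EC80; loss of beta-PEA calcium signal after compound pretreatment read as receptor desensitization; 0% = DMSO with beta-PEA at EC80 and 100% = DMSO alone without agonist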
Ga16 antag count = nonselective Ga16 antagonist in TAAR1 agonist counter-screen. shares compounds with TAAR1 agonist. CHO-Ga16 ATP-induced calcium, Fluo-8 fluorescence. inhibition, % at 3 µM. 2,400 compounds, 39% hits. AID 651952;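 active = inhibition above the plate's mean compound inhibition plus 3 SD, computed per plate, cut at about 22% in these data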;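 note: 0% = EC80 ATP with DMSO and 100% = DMSO wells without ATP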
* hit, by the source's call; . = not tested or not shown.

SMILES	TAAR1 agonist	OX1R antag-1	OX1R antag-2	CHO parental Ca	TAAR1 antag	TAAR1 ag confirm	Ga16 ag counter	TAAR1 desensitize	Ga16 antag count
C=CCn1c(=O)[nH]c2nc3cc(N=CN(C)C)c(C)cc3nc2c1=O	90*	1	73*	0	31	13	45*	11	23*
CC(=O)c1ccc2c3c(cccc13)C(=O)N(CCc1ccccc1)C2=O	.	-37	12	-15	.	.	2	.	9
C[C@@H]1CN(c2ccc(N3CCNC[C@H]3C)cc2C#N)CCN1Cc1ccccc1	14	.	.	.	-12	.	.	.	.
Fc1ccc(NC(=S)NC2CCN(Cc3ccccc3)CC2)cc1	10	-13	15	-5	-15	.	.	.	.
CC(=O)N1c2ccc(S(=O)(=O)NCC3CCC(C(=O)NCc4ccco4)CC3)cc2CC1C (stereo not given)	1	-13	14	-9	-11	.	.	.	.
C=CCN=C1NC(c2ccccc2)C(C(=O)OC)=C(C)N1Cc1cccc(C(F)(F)F)c1 (stereo not given)	116*	.	.	.	87*	92*	61*	81*	67*
COc1ccc(CNCCc2ccccc2)cc1OCC(N)=O	52*	-13	9	-4	-3	75*	1	22	-3
Cc1[nH]c2ccc(C(=O)NCc3ccccn3)cc2c1C	4	-9	8	-2	-10	.	.	.	.
Cc1cc(C)c2cc3c(N)c(C(=O)N4CCc5ccccc5C4)sc3nc2c1	78*	-21	17	5	12	56*	12*	40	39*
CCOC(=O)Nc1sc(C)c(C)c1C(N)=O	-2	-12	4	11	2	.	.	.	.
Cc1oc(-c2ccc(-c3ccccc3)cc2)nc1CN(CCO)C(C)C	-1	-8	7	-12	-7	.	.	.	.
COc1ccc(CCNc2nc3ccccc3n3nnnc23)cc1OC	0	-29	3	-8	-5	.	.	.	.
COc1ccc2cc3cc(C(=O)NCCC(C)C)oc3nc2c1	2	-19	1	-12	-5	.	.	.	.
CC(C(=O)Nc1ccc2c(c1)OCCO2)c1ccc([N+](=O)[O-])cc1 (stereo not given)	128*	25	3	31*	76*	123*	85*	78*	40*
Cc1ccccc1NC(=O)CC1SC(=O)N(c2ccccc2)C1=O (stereo not given)	50*	-26	22	-22	-7	17	2	14	11
O=Cc1ccc(OC(=O)/C=C/c2ccccc2)cc1	0	-9	13	-11	-2	.	.	.	.
Cc1cccc(CNC(=O)C2CCC(=O)N(CCCc3ccccc3)C2)c1 (stereo not given)	0	.	.	.	-7	.	.	.	.
Cc1nc2sc(C(c3ccco3)N3CCc4ccccc4C3)c(O)n2n1 (stereo not given)	76*	-15	6	-20	54*	96*	8	70*	4
O=C1c2ccccc2-c2nnc(-c3ccc(F)cc3)cc21	7	12	8	-3	3	.	.	.	.
N#Cc1ccc(/C=N/N=C(N)N)cc1	2	-1	34	-14	1	.	.	.	.
Cc1ccc(S(=O)(=O)n2nc(OC(=O)c3c(F)cccc3Cl)cc2N)cc1	60*	-18	26	-14	8	65*	27*	25	19
Cc1cccc(C(=O)NC(=S)NNC(=O)c2ccc(Cl)cc2)c1	171*	75*	-7	64*	104*	159*	121*	107*	93*
CCc1ccc(/C=N/NC(=O)c2nnn(-c3nonc3N)c2C(C)C)cc1	133*	-47	4	-20	80*	134*	101*	96*	59*
